# Laboratory results: ChEMBL document CHEMBL5303300, “EUbOPEN Chemogenomics Library - Multiplex” (2023)
# Where “and” joins values, the source holds several entries; their conditions need not be identical. Identical values can stand only once.
# Test system: U2OS
# Test: Multiplex assay against U2OS
# Assay type: toxicity, cell-based
# Settings: human, number of replicates 2
# Summary of the method: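 Cells stained live at seeding with Hoechst33342, BioTracker Green Microtubule Cytoskeleton Dye, MitoTracker Red and Annexin V Alexa Fluor 680 were imaged on a CQ1 microscope at 37°C and 5% CO2 after compound addition. Their classification by CellPathfinder machine-learning gating ran from Hoechst high-intensity objects versus normal cells, to healthy, pyknosed or fragmented nuclei among normal cells, to mitotic or apoptotic among pyknosed cells. Tubulin, mitochondrial-mass and membrane-permeability phenotypes are per cents of healthy-nucleus cells.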
# [1] = 12 h, 1 µM, compound concentration 1 uM
# [2] = 12 h, 10 µM, compound concentration 10 uM
# [3] = 24 h, 1 µM, compound concentration 1 uM
# [4] = 24 h, 10 µM, compound concentration 10 uM
# [5] = 48 h, 1 µM, compound concentration 1 uM
# [6] = 48 h, 10 µM, compound concentration 10 uM
smiles,measurement,setting,value
COc1cc(OC)cc(C(=O)NNC(=O)Nc2cccc3ccccc23)c1,Population Apoptotic (%),[1],66% and 60%
same,Population Healthy Nuclei (%),[1],65% and 85%
same,Population Hoechst High Intensity Objects (%),[1],0%
same,Population Membrane Permeable-Phenotype (%),[1],7% and 3%
same,Population Mitochondria Different-Phenotype (%),[1],0%
same,Population Mitotic Cells (%),[1],33% and 39%
same,Population Normal (%),[1],100%
same,Population Pyknosed Nuclei (%),[1],15% and 11%
same,Population Tubulin-Different-Phenotype (%),[1],53% and 88%
same,Population Healthy Nuclei (%),[2],80% and 64%
same,Population Hoechst High Intensity Objects (%),[2],0%
same,Population Membrane Permeable-Phenotype (%),[2],0% and 5%
same,Population Mitochondria Different-Phenotype (%),[2],0%
same,Population Mitotic Cells (%),[2],57% and 90%
same,Population Normal (%),[2],100%
same,Population Pyknosed Nuclei (%),[2],15% and 19%
same,Population Tubulin-Different-Phenotype (%),[2],71% and 38%
same,Population Apoptotic (%),[3],51% and 100%
same,Population Fragmented Nuclei (%),[3],4% and 12%
same,Population Healthy Nuclei (%),[3],83% and 79%
same,Population Hoechst High Intensity Objects (%),[3],0%
same,Population Membrane Permeable-Phenotype (%),[3],2% and 0%
same,Population Mitochondria Different-Phenotype (%),[3],0%
same,Population Normal (%),[3],99% and 100%
same,Population Pyknosed Nuclei (%),[3],11% and 8%
same,Population Tubulin-Different-Phenotype (%),[3],89% and 36%
same,Population Apoptotic (%),[4],34% and 30%
same,Population Fragmented Nuclei (%),[4],5% and 6%
same,Population Healthy Nuclei (%),[4],83% and 73%
same,Population Hoechst High Intensity Objects (%),[4],0%
same,Population Membrane Permeable-Phenotype (%),[4],0% and 4%
same,Population Mitochondria Different-Phenotype (%),[4],0% and 4%
same,Population Mitotic Cells (%),[4],65% and 69%
same,Population Normal (%),[4],100%
same,Population Pyknosed Nuclei (%),[4],11% and 20%
same,Population Tubulin-Different-Phenotype (%),[4],81% and 50%
same,Population Apoptotic (%),[5],64% and 50%
same,Population Fragmented Nuclei (%),[5],3% and 6%
same,Population Healthy Nuclei (%),[5],88% and 85%
same,Population Hoechst High Intensity Objects (%),[5],0%
same,Population Membrane Permeable-Phenotype (%),[5],0% and 4%
same,Population Mitochondria Different-Phenotype (%),[5],0% and 4%
same,Population Mitotic Cells (%),[5],35% and 50%
same,Population Normal (%),[5],100%
same,Population Pyknosed Nuclei (%),[5],7% and 8%
same,Population Tubulin-Different-Phenotype (%),[5],92% and 47%
same,Population Apoptotic (%),[6],60% and 63%
same,Population Fragmented Nuclei (%),[6],5% and 2%
same,Population Healthy Nuclei (%),[6],68% and 90%
same,Population Hoechst High Intensity Objects (%),[6],2% and 0%
same,Population Membrane Permeable-Phenotype (%),[6],3% and 1%
same,Population Mitochondria Different-Phenotype (%),[6],4% and 0%
same,Population Mitotic Cells (%),[6],39% and 36%
same,Population Normal (%),[6],97% and 100%
same,Population Tubulin-Different-Phenotype (%),[6],52% and 84%
COCCNC1CCC(Nc2cc(-c3csc(NCC4(C#N)CCOCC4)n3)c(Cl)cn2)CC1 (centres undefined),Population Apoptotic (%),[1],45% and 87%
same,Population Fragmented Nuclei (%),[1],17% and 9%
same,Population Healthy Nuclei (%),[1],34% and 40%
same,Population Hoechst High Intensity Objects (%),[1],0%
same,Population Mitochondria Different-Phenotype (%),[1],7%
same,Population Normal (%),[1],100% and 99%
same,Population Pyknosed Nuclei (%),[1],48% and 49%
same,Population Tubulin-Different-Phenotype (%),[1],57% and 58%
same,Population Apoptotic (%),[2],83% and 89%
same,Population Fragmented Nuclei (%),[2],10%
same,Population Hoechst High Intensity Objects (%),[2],2% and 1%
same,Population Mitochondria Different-Phenotype (%),[2],40% and 66%
same,Population Mitotic Cells (%),[2],16% and 10%
same,Population Normal (%),[2],97% and 98%
same,Population Pyknosed Nuclei (%),[2],40% and 78%
same,Population Tubulin-Different-Phenotype (%),[2],50%
same,Population Apoptotic (%),[3],59% and 94%
same,Population Fragmented Nuclei (%),[3],13% and 9%
same,Population Healthy Nuclei (%),[3],25% and 26%
same,Population Hoechst High Intensity Objects (%),[3],0% and 3%
same,Population Membrane Permeable-Phenotype (%),[3],0% and 14%
same,Population Mitochondria Different-Phenotype (%),[3],0% and 11%
same,Population Normal (%),[3],100% and 96%
same,Population Pyknosed Nuclei (%),[3],61% and 63%
same,Population Tubulin-Different-Phenotype (%),[3],55%
same,Population Apoptotic (%),[4],91%
same,Population Fragmented Nuclei (%),[4],9% and 6%
same,Population Hoechst High Intensity Objects (%),[4],2% and 3%
same,Population Membrane Permeable-Phenotype (%),[4],0% and 20%
same,Population Mitochondria Different-Phenotype (%),[4],33% and 58%
same,Population Mitotic Cells (%),[4],8%
same,Population Normal (%),[4],97% and 96%
same,Population Pyknosed Nuclei (%),[4],84% and 60%
same,Population Tubulin-Different-Phenotype (%),[4],66% and 52%
same,Population Apoptotic (%),[5],98% and 78%
same,Population Fragmented Nuclei (%),[5],11% and 16%
same,Population Healthy Nuclei (%),[5],7% and 9%
same,Population Hoechst High Intensity Objects (%),[5],5% and 0%
same,Population Membrane Permeable-Phenotype (%),[5],53% and 66%
same,Population Mitochondria Different-Phenotype (%),[5],38% and 66%
same,Population Normal (%),[5],94% and 100%
same,Population Pyknosed Nuclei (%),[5],81% and 74%
same,Population Tubulin-Different-Phenotype (%),[5],69% and 100%
same,Population Apoptotic (%),[6],100% and 94%
same,Population Fragmented Nuclei (%),[6],9% and 5%
same,Population Healthy Nuclei (%),[6],6% and 16%
same,Population Hoechst High Intensity Objects (%),[6],2% and 3%
same,Population Membrane Permeable-Phenotype (%),[6],66% and 40%
same,Population Mitochondria Different-Phenotype (%),[6],66% and 80%
same,Population Mitotic Cells (%),[6],0% and 5%
same,Population Normal (%),[6],97% and 96%
same,Population Pyknosed Nuclei (%),[6],83% and 78%
same,Population Tubulin-Different-Phenotype (%),[6],66% and 72%
C[C@@H]1CC[C@@]2(OC1)O[C@H]1[C@@H](O)[C@H]3[C@@H]4CC[C@H]5C[C@@H](O[C@@H]6O[C@H](CO)[C@H](O[C@@H]7O[C@H](CO)C(O)[C@H](O[C@@H]8OC[C@@H](O)[C@H](O)[C@H]8O)[C@H]7O[C@@H]7O[C@H](CO)[C@H](O)[C@H](O[C@@H]8O[C@H](CO)[C@@H](O)[C@H](O)[C@H]8O)[C@H]7O)[C@H](O)[C@H]6O)[C@H](O)C[C@]5(C)[C@H]4CC[C@]3(C)[C@H]1[C@@H]2C (some centres undefined) [DIGITONIN],Population Apoptotic (%),[2],65% [middle of 4 runs]
same,Population Healthy Nuclei (%),[2],67% and 87% and 86% and 88%
same,Population Hoechst High Intensity Objects (%),[2],0%
same,Population Membrane Permeable-Phenotype (%),[2],0% and 7% and 1% and 3%
same,Population Mitochondria Different-Phenotype (%),[2],0% and 3%
same,Population Normal (%),[2],100%
same,Population Pyknosed Nuclei (%),[2],5% and 3% and 9%
same,Population Tubulin-Different-Phenotype (%),[2],72% and 92% and 85% and 94%
same,Population Apoptotic (%),[4],58% [middle of 4 runs]
same,Population Healthy Nuclei (%),[4],67% and 83% and 85% and 86%
same,Population Hoechst High Intensity Objects (%),[4],0%
same,Population Membrane Permeable-Phenotype (%),[4],0% and 2% and 1%
same,Population Mitochondria Different-Phenotype (%),[4],0% and 2%
same,Population Normal (%),[4],100%
same,Population Pyknosed Nuclei (%),[4],13% and 12% and 9%
same,Population Tubulin-Different-Phenotype (%),[4],65% and 97% and 90% and 96%
same,Population Apoptotic (%),[6],70% and 100% and 62% and 51%
same,Population Healthy Nuclei (%),[6],68% and 75% and 92% and 91%
same,Population Hoechst High Intensity Objects (%),[6],1% and 0%
same,Population Membrane Permeable-Phenotype (%),[6],3% and 1% and 0%
same,Population Mitochondria Different-Phenotype (%),[6],5% and 1% and 0%
same,Population Normal (%),[6],98% and 100% and 99%
same,Population Pyknosed Nuclei (%),[6],13% and 7% and 6% and 5%
same,Population Tubulin-Different-Phenotype (%),[6],84% and 100% and 92% and 97%
CN[C@@H]1C[C@H]2O[C@@](C)([C@@H]1OC)n1c3ccccc3c3c4c(c5c6ccccc6n2c5c31)C(=O)NC4 [STAUROSPORINE],Population Apoptotic (%),[2],40% and 72% and 59% and 58%
same,Population Fragmented Nuclei (%),[2],50% and 34% and 30%
same,Population Hoechst High Intensity Objects (%),[2],3% and 0%
same,Population Membrane Permeable-Phenotype (%),[2],66% and 53% and 62% and 43%
same,Population Mitochondria Different-Phenotype (%),[2],66% and 53% and 51% and 68%
same,Population Mitotic Cells (%),[2],41% [middle of 4 runs]
same,Population Normal (%),[2],96% and 100%
same,Population Pyknosed Nuclei (%),[2],38% and 46% and 61% and 63%
same,Population Tubulin-Different-Phenotype (%),[2],73% [middle of 4 runs]
same,Population Apoptotic (%),[4],70% and 85% and 89%
same,Population Fragmented Nuclei (%),[4],45% and 26% and 27% and 40%
same,Population Healthy Nuclei (%),[4],5% and 3% and 4% and 8%
same,Population Hoechst High Intensity Objects (%),[4],0% and 1%
same,Population Mitochondria Different-Phenotype (%),[4],100% and 57% and 75% and 80%
same,Population Mitotic Cells (%),[4],30% and 14% and 10%
same,Population Normal (%),[4],100% and 98%
same,Population Pyknosed Nuclei (%),[4],50% and 70% and 68%
same,Population Tubulin-Different-Phenotype (%),[4],100% and 85% and 40%
same,Population Apoptotic (%),[6],86% and 87% and 88% and 91%
same,Population Healthy Nuclei (%),[6],6% and 5% and 4%
same,Population Hoechst High Intensity Objects (%),[6],0%
same,Population Membrane Permeable-Phenotype (%),[6],100% and 90% and 85%
same,Population Mitochondria Different-Phenotype (%),[6],100% and 60% and 71%
same,Population Mitotic Cells (%),[6],13% and 12% and 8%
same,Population Normal (%),[6],100%
same,Population Pyknosed Nuclei (%),[6],60% and 50% and 80% and 73%
same,Population Tubulin-Different-Phenotype (%),[6],100% and 85%
